According to ChEMBL document CHEMBL3232763, “Synthesis of 6-cinnamoyl-2H-benzo[b][1,4]oxazin-3(4H)-ones and their effects on A549 lung cancer cell growth” (Eur J Med Chem, 2014):
Active and inactive are the calls of the source. No cut-off for these calls is given here.

What was measured:
A549 [1] = assay: Induction of apoptosis in human A549 cells assessed as increase in apoptotic bodies formation at 5 uM measured at 48 hrs by Hoechst 33258 staining-based fluorescence microscopic analysis; format: functional, cell-based
In short: (§1)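 After 48 h with 5 µM compound or 0.1% DMSO, A549 cells in 24-well plates stained with 10 µg/ml Hoechst 33258 for 30 min at 37 °C, washed twice with PBS, and nuclei examined by fluorescence microscopy for chromatin condensation and apoptotic bodies.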

A549 [2] = assay: Induction of autophagy in human A549 cells assessed as upregulation of LC3-2 protein expression at 5 uM after 48 hrs by Western blot analysis; format: functional, cell-based
In short: (§2)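 Cells treated 48 h at 5 µM, washed with ice-cold PBS, lysed, protein quantified by Bradford; SDS electrophoresis, PVDF transfer, blocking in 5% milk/PBST; probed overnight at 4 °C with rabbit anti-human LC3b and GAPDH antibodies, HRP secondaries, film detection; LC3-II band density normalised to loading control.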

A549 [3] = assay: Induction of necrosis in human A549 cells at 10 uM after 48 hrs by LDH release assay; format: functional, cell-based
In short: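 LDH level measured in A549 cells after 48 h with 10 µM compound or untreated control, using a commercial kit per manufacturer's instructions; mean ± SE, n = 3.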

A549 [4] = assay: Cytotoxicity against human A549 cells assessed as change in cell morphology at 5 uM after 48 hrs by phase contrast microscopic analysis; format: functional, cell-based
In short: (§3)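 A549 cells (RPMI-1640, 10% bovine calf serum, 37 °C, 5% CO2) treated with compound at 5 µM or 0.1% DMSO control for 24 h or 48 h; morphology and cell density inspected by phase contrast microscopy.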

A549 [5] = assay: Cell cycle arrest in human A549 cells assessed as accumulation at G2 phase at 5 uM after 48 hrs by propidium iodide staining-based flow cytometric analysis (reference value: 9.63%); format: functional
A549 [6] = assay: Induction of autophagy in human A549 cells assessed as increase in acidic vesicles accumulation at 5 uM after 48 hrs by acridine orange staining-based fluorescence microscopic analysis; format: functional, cell-based
In short: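 A549 cells treated 48 h at 5 µM, then stained with acridine orange (5 µg/ml) for 1 min at room temperature, washed twice with PBS, and acidic vesicles viewed by fluorescence microscopy (200×).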

A549 [7] = assay: Cytotoxicity against human A549 cells assessed as inhibition of cell viability at 10 uM after 48 hrs by SRB assay relative to control; format: functional
In short: (§4)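 Sulforhodamine B assay: A549 cells seeded in 96-well plates, exposed 48 h to 1, 5 or 10 µM or 0.1% DMSO; survival expressed relative to DMSO-treated cells; triplicate assays, mean ± SE (n = 3); IC50 at 48 h derived.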

A549 [8] = assay: Cell cycle arrest in human A549 cells assessed as accumulation at G1 phase at 5 uM after 48 hrs by propidium iodide staining-based flow cytometric analysis (reference value: 50.70%); format: functional
A549 [9] = assay: Cytotoxicity against human A549 cells assessed as growth inhibition measured at 48 hrs by SRB assay; format: functional, cell-based; conditions: for IC50: A549, 48 h; in short: as §4
A549 [10] = assay: Cytotoxicity against human A549 cells assessed as decrease in cell density at 5 uM after 24 to 48 hrs by phase contrast microscopic analysis; format: functional, cell-based; in short: as §3
A549 [11] = assay: Cell cycle arrest in human A549 cells assessed as accumulation at S phase at 5 uM after 48 hrs by propidium iodide staining-based flow cytometric analysis (reference value: 39.68%); format: functional
A549 [12] = assay: Induction of apoptosis in human A549 cells assessed as chromatin condensation at 5 uM measured at 48 hrs by Hoechst 33258 staining-based fluorescence microscopic analysis; format: functional, cell-based; in short: as §1
A549 [13] = assay: Induction of autophagy in human A549 cells assessed as effect on LC3-2 protein expression at 5 uM after 48 hrs by Western blot analysis; format: functional, cell-based; in short: as §2

Compound | Activity (A549 [1]) | Activity (A549 [2]) | Activity (A549 [3]) | Activity (A549 [4]) | Activity (A549 [5]) [%] | Activity (A549 [6]) | Activity (A549 [7]) [%] | Activity (A549 [8]) [%] | growth inhibition (GI) (A549 [9]) | IC50 (A549 [9]) [µM] | Activity (A549 [10]) | Activity (A549 [11]) [%] | Activity (A549 [12]) | Activity (A549 [13])
COc1cc(/C=C/C(=O)c2ccc3c(c2)NC(=O)CO3)cc(OC)c1 | inactive | Active | inactive | inactive | 15.29 | Active | 24 | 75.46 | Dose-dependent effect | 3.29 | Active | 9.25 | inactive | –
O=C1COc2ccc(C(=O)/C=C/c3ccc4c(c3)OCO4)cc2N1 | inactive | – | inactive | inactive | 10.33 | inactive | – | 63.37 | Dose-dependent effect | 16.3 | Active | 26.3 | inactive | inactive
O=C1COc2ccc(C(=O)/C=C/c3ccc4ccccc4c3)cc2N1 | – | – | – | inactive | – | – | – | – | – | – | – | – | – | –
COc1ccc(/C=C/C(=O)c2ccc3c(c2)NC(=O)CO3)c(OC)c1 | inactive | Active | inactive | inactive | 11.5 | Active | – | 57.92 | Dose-dependent effect | 6.49 | Active | 30.59 | inactive | –
O=C1COc2ccc(C(=O)/C=C/c3ccc(Cl)cc3)cc2N1 | – | – | – | inactive | – | – | – | – | – | – | – | – | – | –
O=C1COc2ccc(C(=O)/C=C/c3ccc(OCc4ccccc4)cc3)cc2N1 | – | – | – | inactive | – | – | – | – | – | – | – | – | – | –
O=c1[nH]cc(F)c(=O)[nH]1 [FLUOROURACIL] | – | – | – | – | – | – | – | – | – | 0.98 | – | – | – | –
O=C1COc2ccc(C(=O)/C=C/c3ccccc3)cc2N1 | inactive | inactive | inactive | inactive | 12.66 | inactive | – | 55.27 | Dose-dependent effect | 5.46 | Active | 32.08 | inactive | –
